Results from ChEMBL document CHEMBL2021852 (ACS Med Chem Lett, 2011).
Values belong to the compound of their own block, whether it stands above or below them. Active and inactive are the calls of the source. The calls are words filed in the database; no cut-off is given here.

Assays:
[1] = biological target: T1, Renin (Homo sapiens, UniProt P00797); assay: Inhibition of human recombinant renin using DABCYL-gamma-Abu-Ile-His-Pro-Phe-His-Leu-Val-Ile-His-Thr-EDANS as substrate for 60 mins by fluorimetry
T1 sequence (P00797 whole entry): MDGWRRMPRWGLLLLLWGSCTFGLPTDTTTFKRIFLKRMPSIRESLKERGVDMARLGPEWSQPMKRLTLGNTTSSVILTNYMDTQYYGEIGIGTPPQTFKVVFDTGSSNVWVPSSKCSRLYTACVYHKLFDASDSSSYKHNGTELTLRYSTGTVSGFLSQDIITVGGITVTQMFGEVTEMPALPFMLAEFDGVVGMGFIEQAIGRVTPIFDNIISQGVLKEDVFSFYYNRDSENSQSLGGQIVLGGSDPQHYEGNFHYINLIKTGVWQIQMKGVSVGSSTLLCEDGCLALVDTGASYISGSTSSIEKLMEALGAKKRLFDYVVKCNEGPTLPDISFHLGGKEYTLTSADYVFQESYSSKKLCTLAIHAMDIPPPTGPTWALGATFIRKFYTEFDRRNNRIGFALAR
In short: (§1)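 Purified recombinant human renin measured in buffer; each value is the average of at least two replicates.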

[2] = biological target: T1, Renin; assay: Inhibition of renin in human plasma assessed as formation of angiotensin1 product after 90 mins by competitive radioimmunoassay
In short: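 IC50 for renin inhibition determined in the presence of human plasma; each value is the average of at least two replicates.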

[3] = biological target: T1, Renin; assay: Inhibition of human recombinant renin using H-Asp-Arg-Val-Tyr-Ile-His-Pro-Phe-His-Leu-Val-Ile-His-Asn-OH as substrate assessed as formation of angiotensin1 product after 2 hrs by competive radioimmunoassay; in short: as §1
[4] = biological target: Cytochrome P450 3A4 (Homo sapiens, UniProt P08684); assay: Inhibition of CYP3A4 using testosterone as substrate in human liver microsome for 20 mins by HPLC analysis; format: ADME, microsomes
Cytochrome P450 3A4, sequence (P08684 whole entry): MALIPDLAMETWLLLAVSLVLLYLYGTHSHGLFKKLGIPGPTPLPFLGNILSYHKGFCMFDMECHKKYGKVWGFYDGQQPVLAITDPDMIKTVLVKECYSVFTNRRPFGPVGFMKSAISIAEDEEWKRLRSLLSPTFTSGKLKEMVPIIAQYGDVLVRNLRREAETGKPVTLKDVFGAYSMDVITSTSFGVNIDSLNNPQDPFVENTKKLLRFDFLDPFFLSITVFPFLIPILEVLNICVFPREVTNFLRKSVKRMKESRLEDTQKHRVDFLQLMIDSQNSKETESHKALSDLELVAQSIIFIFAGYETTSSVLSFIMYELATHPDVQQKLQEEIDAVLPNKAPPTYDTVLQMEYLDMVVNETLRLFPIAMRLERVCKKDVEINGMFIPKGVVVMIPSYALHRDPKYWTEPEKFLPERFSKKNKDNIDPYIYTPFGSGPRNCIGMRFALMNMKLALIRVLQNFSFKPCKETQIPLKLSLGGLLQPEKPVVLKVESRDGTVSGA
In short: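 CYP3A4 inhibition measured in human liver microsomes; IC50 is the average of at least two replicates.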

[5] = AUC (0 to t) in rat at 8 mg/kg, po; format: ADME, organism-based; parameters: dose 8 mg/kg, route oral; details: plasma
In short: (§2)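 Compounds were dosed as fumarate salts in separate intravenous and oral arms. Oral AUC(0–t), IV half-life, IV clearance, Vss and oral bioavailability (F) were derived from the plasma levels.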

[6] = AUC (0 to t) in cynomolgus monkey at 1 mg/kg, po; format: ADME, organism-based, Macaca fascicularis; parameters: dose 1 mg/kg, route oral; details: plasma; in short: as §2
[7] = Half life in rat at 1.6 mg/kg, iv; format: ADME, organism-based; parameters: dose 1.6 mg/kg, route intravenous; details: in vivo; in short: as §2
[8] = Half life in cynomolgus monkey at 1 mg/kg, iv; format: ADME, organism-based, Macaca fascicularis; parameters: dose 1 mg/kg, route intravenous; details: in vivo; in short: as §2
[9] = Clearance in rat at 1.6 mg/kg, iv; format: ADME, organism-based; parameters: dose 1.6 mg/kg, route intravenous; details: in vivo; in short: as §2
[10] = Volume of distribution at steady state in rat at 1.6 mg/kg, iv and 8 mg/kg, po; format: ADME, organism-based; details: in vivo, read-out: Vdss; in short: as §2
[11] = Volume of distribution at steady state in cynomolgus monkey at 1 mg/kg, iv and 1 mg/kg, po; format: ADME, organism-based, Macaca fascicularis; details: in vivo, read-out: Vdss; in short: as §2
[12] = Oral bioavailability in rat at 8 mg/kg; format: ADME, organism-based; details: in vivo
In short: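 Rats given compound as the fumarate salt, intravenously and by mouth in separate arms. Oral AUC(0–t), IV half-life, IV clearance, Vss and F were tabulated. The oral dose was 8.0 mg/kg, paired with an IV dose of 1.6 mg/kg.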

[13] = Oral bioavailability in cynomolgus monkey at 1 mg/kg; format: ADME, organism-based, Macaca fascicularis; details: in vivo; in short: as §2
[14] = biological target: T2, Cathepsin E (Homo sapiens) (UniProt P14091); assay: Inhibition of human recombinant cathepsin E using Mca-GKPILFFRLK(Dnp)-D-Arg-NH2 as substrate at 10 uM incubated for 10 mins prior to substrate addition measured for 1 hr by FRET analysis
T2 sequence (whole entry): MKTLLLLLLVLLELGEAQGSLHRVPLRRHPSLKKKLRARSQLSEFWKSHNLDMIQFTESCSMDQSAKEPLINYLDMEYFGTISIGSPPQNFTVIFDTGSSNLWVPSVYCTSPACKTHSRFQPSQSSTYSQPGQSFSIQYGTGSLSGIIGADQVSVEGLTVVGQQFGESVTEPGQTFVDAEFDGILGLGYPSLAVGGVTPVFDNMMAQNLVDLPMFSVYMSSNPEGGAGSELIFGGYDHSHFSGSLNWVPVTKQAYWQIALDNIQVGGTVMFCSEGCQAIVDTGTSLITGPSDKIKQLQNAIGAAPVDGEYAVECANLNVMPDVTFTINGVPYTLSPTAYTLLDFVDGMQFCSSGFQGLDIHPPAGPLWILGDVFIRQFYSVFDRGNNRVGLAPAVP

[15] = biological target: Cathepsin D (Homo sapiens) (UniProt P07339); assay: Inhibition of human cathepsin D using Mca-GKPILFFRLK(Dnp)-D-Arg-NH2 as substrate at 10 uM incubated for 10 mins prior to substrate addition measured for 1 hr by FRET analysis
Cathepsin D (Homo sapiens), sequence (P07339 65-162 limits assumed): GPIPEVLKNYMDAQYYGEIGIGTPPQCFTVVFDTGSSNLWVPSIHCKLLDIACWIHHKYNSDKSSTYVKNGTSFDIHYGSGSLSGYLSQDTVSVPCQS
Cathepsin D (Homo sapiens), sequence (P07339 169-412 limits assumed): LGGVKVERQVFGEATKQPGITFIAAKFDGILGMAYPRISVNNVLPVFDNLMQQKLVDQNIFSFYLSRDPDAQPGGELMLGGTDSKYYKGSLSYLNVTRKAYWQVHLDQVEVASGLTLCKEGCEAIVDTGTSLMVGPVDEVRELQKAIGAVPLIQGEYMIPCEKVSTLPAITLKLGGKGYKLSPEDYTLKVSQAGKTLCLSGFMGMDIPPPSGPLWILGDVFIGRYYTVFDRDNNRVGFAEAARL

[16] = biological target: Beta-secretase 1 (Homo sapiens) (UniProt P56817); assay: Inhibition of BACE using SEVNLDAEFK(Dnp)NH2 as substrate at 10 uM incubated for 10 mins prior to substrate addition measured for 1 hr by FRET analysis
Beta-secretase 1 (Homo sapiens), sequence (P56817 whole entry): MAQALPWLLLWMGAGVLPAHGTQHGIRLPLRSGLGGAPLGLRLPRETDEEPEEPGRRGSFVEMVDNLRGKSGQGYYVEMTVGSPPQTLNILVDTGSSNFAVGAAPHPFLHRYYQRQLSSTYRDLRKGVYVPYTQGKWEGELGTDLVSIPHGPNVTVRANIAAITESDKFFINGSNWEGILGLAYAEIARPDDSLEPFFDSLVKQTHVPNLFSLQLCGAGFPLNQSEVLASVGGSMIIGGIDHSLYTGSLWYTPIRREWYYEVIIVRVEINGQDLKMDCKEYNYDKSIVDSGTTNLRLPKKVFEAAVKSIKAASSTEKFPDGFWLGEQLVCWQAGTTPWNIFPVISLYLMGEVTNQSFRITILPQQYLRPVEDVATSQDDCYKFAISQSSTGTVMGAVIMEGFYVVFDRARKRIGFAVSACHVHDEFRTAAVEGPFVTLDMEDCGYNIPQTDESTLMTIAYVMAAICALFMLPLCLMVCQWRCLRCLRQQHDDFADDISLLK

[17] = tested on: Rattus norvegicus; assay: Antihypertensive activity in double transgenic rat expressing human renin assessed as reduction in mean arterial blood pressure at 10 mg/kg, po after 24 hrs; format: functional, organism-based; parameters: dose 10 mg/kg; details: Artery
In short: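 Double transgenic rats expressing human renin and angiotensinogen, with severe hypertension dependent on human renin, received 10 mg/kg orally. Mean arterial pressure was followed over time, including at t = 24 h.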

[18] = AUC (0 to t) in rat at 8.2 mg/kg, po; format: ADME, organism-based; parameters: dose 8.2 mg/kg, route oral; details: plasma; in short: as §2
[19] = AUC (0 to t) in cynomolgus monkey at 2 mg/kg, po; format: ADME, organism-based, Macaca fascicularis; parameters: dose 2 mg/kg, route oral; details: plasma; in short: as §2
[20] = Half life in rat at […], iv; format: ADME, organism-based; parameters: dose 1.5 mg/kg, route intravenous; details: in vivo
[21] = Clearance in rat at […], iv; format: ADME, organism-based; parameters: dose 1.5 mg/kg, route intravenous; details: in vivo
[22] = Clearance in cynomolgus monkey at 1 mg/kg, iv; format: ADME, organism-based, Macaca fascicularis; parameters: dose 1 mg/kg, route intravenous; details: in vivo; in short: as §2
[23] = Volume of distribution at steady state in rat at […], iv and 8.2 mg/kg, po; format: ADME, organism-based; details: in vivo, read-out: Vdss
[24] = Volume of distribution at steady state in cynomolgus monkey at 1 mg/kg, iv and 2 mg/kg, po; format: ADME, organism-based, Macaca fascicularis; details: in vivo, read-out: Vdss; in short: as §2
[25] = Oral bioavailability in rat at 8.2 mg/kg; format: ADME, organism-based; details: in vivo; in short: as §2
[26] = Oral bioavailability in cynomolgus monkey at 2 mg/kg; format: ADME, organism-based, Macaca fascicularis; details: in vivo; in short: as §2

SMILES: CNC[C@H](CC1CCCCC1)NC(=O)N1CCC[C@@H]([C@@](O)(CCCCOC)c2cccc(Cl)c2F)C1
IC50 [1]: 0.73 nM
IC50 [2]: 9.4 nM

SMILES: CNC[C@@H](NC(=O)N1CCC[C@@H]([C@@H](OCCNC(=O)OC)c2cccc(Cl)c2)C1)[C@@H](O)C1CCCCC1
IC50 [1]: 0.33 nM
IC50 [3]: 0.15 nM
IC50 [2]: 1.06 nM
IC50 [4]: 7100 nM

SMILES: COCCCC[C@@](O)(c1cccc(Cl)c1F)[C@@H]1CCCN(C(=O)NC[C@@H](N)CC2CCCCC2)C1
IC50 [1]: 2.2 nM
IC50 [3]: 0.27 nM
IC50 [2]: 69 nM
IC50 [4]: 2910 nM

Continued, in another order:

AUC(0-t) [5]: 301 ng·h/mL
AUC(0-t) [6]: 130 ng·h/mL
half-life [7]: 16.2 h
half-life [8]: 23.3 h
clearance [9]: 36 mL/min/kg
Vd [10]: 19 L/kg
Vd [11]: 9.8 L/kg
bioavailability [12]: 9.4%
bioavailability [13]: 9.9%
SMILES: CNC[C@H](CC1CCCCC1)NC(=O)N1CCC[C@@H]([C@@H](OCCNC(=O)OC)c2cccc(Cl)c2)C1.O=C(O)/C=C/C(=O)O

inhibition [14]: < 10%
inhibition [15]: < 10%
inhibition [16]: < 10%
SMILES: CN[C@H](CNC(=O)N1CCC[C@@H]([C@@H](OCCNC(=O)OC)c2cccc(Cl)c2)C1)C[C@H]1CCCOC1
Activity [17]: Active

AUC(0-t) [18]: 167 ng·h/mL
AUC(0-t) [19]: 172 ng·h/mL
half-life [20]: 18.3 h
half-life [8]: 14 h
clearance [21]: 48 mL/min/kg
clearance [22]: 9.5 mL/min/kg
Vd [23]: 39 L/kg
Vd [24]: 5 L/kg
bioavailability [25]: 7.5%
bioavailability [26]: 5.3%
SMILES: CNC[C@H](C[C@H]1CCCOC1)NC(=O)N1CCC[C@@H]([C@@H](OCCNC(=O)OC)c2cccc(Cl)c2)C1.O=C(O)/C=C/C(=O)O

IC50 [1]: 5.5 nM
IC50 [3]: 2.7 nM
IC50 [2]: 4.5 nM
SMILES: CNC[C@H](C[C@@H]1CCCOC1)NC(=O)N1CCC[C@@H]([C@@H](OCCNC(=O)OC)c2cccc(Cl)c2)C1
